Source: ChEMBL document CHEMBL1124826, “Novel prodrugs which are activated to cytotoxic alkylating agents by carboxypeptidase G2” (1990)
pIC50: −log10 of the molar value.

Legend:
Type in all cases: functional
Conditions in all cases: read-out: ID50 (the source's name)
JAR [1] = assay: The compound along with CPG2 was tested for cytotoxicity against human JAR, choriocarcinoma cell line.
Summary of the method: (§1)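 JAR and LS174T cells (5×10^4 mL⁻¹, DMEM) exposed to prodrug at 0.5-800 μM, freshly made and adjusted to pH 7.4. Dosing was repeated at the same concentration three times, 24 h apart. CPG2 at 6 units mL⁻¹ final was added with each dose to generate active drug in situ. Duplicates. Viability was counted by hemocytometer 24 h after the last dose, relative to untreated controls.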

JAR [2] = assay: The compound was tested for cytotoxicity against human JAR, choriocarcinoma cell line.
Summary of the method: (§2)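 JAR and LS174T cells (5×10^4 mL⁻¹, DMEM) exposed to compound at 0.5-800 μM, with no enzyme added. Solutions were freshly made and adjusted to pH 7.4. Dosing was repeated at the same concentration three times, 24 h apart. Duplicates. Viability was counted by hemocytometer 24 h after the last dose, relative to untreated controls.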

LS174T [3] = assay: The compound along with CPG2 was tested for cytotoxicity against human LS174T,colorectal cell line.; summary of the method: as §1
LS174T [4] = assay: The compound was tested for cytotoxicity against human LS174T,colorectal cell line.; summary of the method: as §2

Structure (SMILES)	pIC50 (JAR [1])	pIC50 (JAR [2])	pIC50 (LS174T [3])	pIC50 (LS174T [4])
CS(=O)(=O)OCCN(CCOS(C)(=O)=O)c1ccc(C(=O)NC(CCC(=O)O)C(=O)O)cc1 (configuration not stated)	4.22	< 3.10	4.19	3.10
O=C(O)CCC(NC(=O)c1ccc(N(CCCl)CCCl)cc1)C(=O)O (configuration not stated)	5.10	< 3.10	4.60	< 3.10
CS(=O)(=O)OCCN(CCCl)c1ccc(C(=O)NC(CCC(=O)O)C(=O)O)cc1 (configuration not stated)	5.00	3.20	5.00	3.55
